Test results published in article PMC8771160 (Oncology Reports, 2022).

Columns and labels:
HBL6 = test: Cell proliferation assay; type: cell-based; conditions: KSHV (+) cell line HBL6, 24 h
In short: (§1)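 PEL lines, KSHV-negative B-lymphoma lines or PBMCs were seeded at 1×10^4 cells/well and cultured with or without test compound at 37°C for 24 h. Cell Count Reagent SF was added (10 µl to 90 µl suspension) for 2 h at 37°C, and OD was read at 450 nm. Viability is expressed as % of untreated cells.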

DG75 = test: Cell proliferation assay; type: cell-based; conditions: KSHV (−) cell line DG75, 24 h
In short: as §1

[1] = system: KSHV-uninfected B cell lines; test: Cell proliferation assay, KSHV-uninfected B cell lines as a group; type: cell-based; conditions: 6.25 and 12.5 µM, 24 h
In short: as §1

BCBL1 = test: Cell proliferation assay; type: cell-based; conditions: KSHV (+) cell line BCBL1, 24 h
In short: as §1

HIV RT = conditions: cited from earlier work
HCV NS5B = conditions: cited from earlier work
[2] = system: cancer cell proliferation; conditions: cited from earlier work
Ramos = test: Cell proliferation assay; type: cell-based; conditions: KSHV (−) cell line Ramos, 24 h
In short: as §1

[3] = system: influenza virus endonuclease; conditions: cited from earlier work
BC3 = test: Cell proliferation assay; type: cell-based; conditions: KSHV (+) cell line BC3, 24 h
In short: as §1

Question: Which CC50 (HBL6) does the source give for “1,1,1′,1′-tetramethyl [60]fullerenodipyrrolidinium diiodide [Derivative #1]” here?
Answer: 19.7 µM

Question: What about the CC50 (DG75) of the same substance?
Answer: 23.4 µM

Question: What about the “viability of DG75 and Ramos cells compared with the controls” value [1] of the same substance?
Answer: increased the viability

Question: And the CC50 (BCBL1)?
Answer: > 25 µM

Question: And the “HIV RT inhibitory activity” value (HIV RT)?
Answer: displayed HIV RT inhibitory activity

Question: What about the “HCV NS5B inhibitory activity” value (HCV NS5B) of the same substance?
Answer: inhibiting

Question: And the cancer cell proliferation [2]?
Answer: suppressed cancer cell proliferation

Question: What about the CC50 (Ramos) of the same substance?
Answer: 24.9 µM

Question: And the “influenza virus endonuclease inhibitory activity” value [3]?
Answer: inhibitory activities

Question: And the CC50 (BC3)?
Answer: 15.5 µM
